Results reported in ChEMBL document CHEMBL1148785, “Second generation tetrahydroquinoline-based protein farnesyltransferase inhibitors as antimalarials” (J Med Chem, 2007).

How the values were obtained:
Plasmodium falciparum [1] = test: Inhibition of Plasmodium falciparum protein farnesyltransferase at 50 nM by scintillation proximity assay
Plasmodium falciparum [2] = test: Inhibition of Plasmodium falciparum protein farnesyltransferase at 5 nM by scintillation proximity assay
Plasmodium falciparum [3] = test: Inhibition of Plasmodium falciparum protein farnesyltransferase at 0.5 nM by scintillation proximity assay
Plasmodium falciparum [4] = test: Antimalarial activity against Plasmodium falciparum 3D7; format: functional; conditions: Plasmodium falciparum, 3D7; read-out: ED50 (the source's name)
How it was run: (§1)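 Asynchronous culture in type A+ erythrocytes at 0.5% parasitemia and 0.5% hematocrit, grown in RPMI-1640 with 20% heat-inactivated human A+ plasma. Compound was serially diluted from a top final 5 µM, with DMSO vehicle as 100% growth. Plates ran 48 h at 37 °C under 5% CO2/5% O2/90% N2, then [3H]-hypoxanthine (0.3 µCi) for 24 h. Filter-harvested counts were corrected for the uninfected-RBC background. ED50 by linear regression; duplicates averaged.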

Plasmodium falciparum [5] = test: Antimalarial activity against Plasmodium falciparum K1; format: functional; conditions: Plasmodium falciparum, K1; read-out: ED50 (the source's name); how it was run: as §1

Compound | inhibition (Plasmodium falciparum [1]) [%] | inhibition (Plasmodium falciparum [2]) [%] | inhibition (Plasmodium falciparum [3]) [%] | EC50 (Plasmodium falciparum [4]) [nM] | EC50 (Plasmodium falciparum [5]) [nM]
Cc1oncc1S(=O)(=O)N(CC(=O)NC(C)(C)C)C1Cc2cc(C#N)ccc2N(Cc2cncn2C)C1 (stereo not given) | 3 | 0 | 0 | > 5000 | > 5000
CC(C)COC(=O)N1CCC(CN(C2Cc3cc(C#N)ccc3N(Cc3cncn3C)C2)S(=O)(=O)c2cn(C)cn2)CC1 (stereo not given) | 98 | 90 | 24 | 10 | 5.5
CCOc1ccccc1CN(C1Cc2cc(C#N)ccc2N(Cc2cncn2C)C1)S(=O)(=O)c1cn(C)cn1 (stereo not given) | 11 | 5 | 1 | 2600 | 3600
Cn1cnc(S(=O)(=O)N(CCNC(=O)OC(C)(C)C)C2Cc3cc(C#N)ccc3N(Cc3cncn3C)C2)c1 (stereo not given) | 99 | 90 | 28 | 460 | 75
Cn1cncc1CN1CC(N(CC2CCN(C(=O)C3CCCC3)CC2)S(=O)(=O)c2ccccn2)Cc2cc(C#N)ccc21 (stereo not given) | 100 | 39 | 94 | 58 | 50
Cn1cnc(S(=O)(=O)N(CCn2cccc2)C2Cc3cc(C#N)ccc3N(Cc3cncn3C)C2)c1 (stereo not given) | 99 | 98 | 54 | 1.8 | 1.8
COC(=O)N1CCC(CN(C2Cc3cc(C#N)ccc3N(Cc3cncn3C)C2)S(=O)(=O)c2cccc(F)c2)CC1 (stereo not given) | 93 | 86 | 39 | 90 | 150
Cn1cnc(CN2CC(N(Cc3ccccc3)S(=O)(=O)c3cn(C)cn3)Cc3cc(-c4ccccc4)ccc32)c1 (stereo not given) | 99 | 90 | 9 | 450 | 380
COC(=O)N(C)CCCCN(C1Cc2cc(C#N)ccc2N(Cc2cncn2C)C1)S(=O)(=O)c1ccccn1 (stereo not given) | 90 | 59 | 15 | 230 | 400
COC(=O)N1CCC(CN(C2Cc3cc(C#N)ccc3N(Cc3cncn3C)C2)S(=O)(=O)C2CC2)CC1 (stereo not given) | 37 | 3 | 0 | > 5000 | 3950
COC(=O)N1CCC(CN(C2Cc3cc(C#N)ccc3N(Cc3cccnc3)C2)S(=O)(=O)c2ccccn2)CC1 (stereo not given) | 35 | 12 | 3 | 3400 | 3000
C=C(C)CN(C1Cc2cc(-c3ccccc3)ccc2N(Cc2cn(C)cn2)C1)S(=O)(=O)c1cn(C)cn1 (stereo not given) | 99 | 89 | 22 | 640 | 475
Cn1cncc1CN1CC(N(Cc2cccc3cccnc23)S(=O)(=O)c2ccccn2)Cc2cc(C#N)ccc21 (stereo not given) | 88 | 46 | 17 | 1740 | 1320
CN(C)CCN(C1Cc2cc(C#N)ccc2N(Cc2cncn2C)C1)S(=O)(=O)c1cn(C)cn1 (stereo not given) | 64 | 15 | 0 | 2700 | 3100
Cn1cnc(CN2CC(N(CC(=O)NC(C)(C)C)S(=O)(=O)c3ccccc3)Cc3cc(-c4ccccc4)ccc32)c1 (stereo not given) | 8 | 0 | 0 | 2800 | 2800
Cn1cnc(S(=O)(=O)N(CCCCON2C(=O)c3ccccc3C2=O)C2Cc3cc(C#N)ccc3N(Cc3cncn3C)C2)c1 (stereo not given) | 99 | 96 | 57 | 140 | 100

Compound | inhibition (Plasmodium falciparum [1]) [%] | inhibition (Plasmodium falciparum [2]) [%] | inhibition (Plasmodium falciparum [3]) [%] | EC50 (Plasmodium falciparum [4]) [nM] | EC50 (Plasmodium falciparum [5]) [nM]
CCN(CC)C(=O)c1ccc2c(c1)CC(N(CC(=O)NC(C)(C)C)S(=O)(=O)c1cn(C)cn1)CN2Cc1cncn1C (stereo not given) | 73 | 23 | 0 | 2800 | 2600
Cn1cnc(S(=O)(=O)N(CCN2CCCC2=O)C2Cc3cc(C#N)ccc3N(Cc3cncn3C)C2)c1 (stereo not given) | 99 | 65 | 0 | 87 | 60
CC(C)S(=O)(=O)N1CCC(CN(C2Cc3cc(C#N)ccc3N(Cc3cncn3C)C2)S(=O)(=O)c2ccccn2)CC1 (stereo not given) | 96 | 17 | 89 | 75 | 55
COC(=O)N1CCC(CN(C2Cc3cc(C#N)ccc3N(C(C)c3cnc[nH]3)C2)S(=O)(=O)c2ccccn2)CC1 (stereo not given) | 96 | 79 | 12 | 650 | 650
Cn1cncc1CN1CC(N(Cc2ccccc2F)S(=O)(=O)c2ccccn2)Cc2cc(C#N)ccc21 (stereo not given) | 100 | 82 | 19 | 230 | 1250
COC(=O)N1CCC(CN(C2Cc3cc(C#N)ccc3N(Cc3cncn3C)C2)S(=O)(=O)c2sccc2C)CC1 (stereo not given) | 95 | 66 | 18 | 55 | 75
Cn1cncc1CN1CC(N(CCn2cccn2)S(=O)(=O)c2ccccn2)Cc2cc(C#N)ccc21 (stereo not given) | 99 | 96 | 68 | 13 | 20
Cn1cncc1CN1CC(N(CCCCON2C(=O)c3ccccc3C2=O)S(=O)(=O)c2ccccn2)Cc2cc(C#N)ccc21 (stereo not given) | 84 | 32 | 0 | 2150 | 1420
Cn1cncc1CN1CC(N(Cc2cccc3nsnc23)S(=O)(=O)c2ccccn2)Cc2cc(C#N)ccc21 (stereo not given) | 85 | 31 | 12 | 175 | 98
CSCCC(=O)N(Cc1ccccc1F)C1Cc2cc(C#N)ccc2N(Cc2cncn2C)C1 (stereo not given) | 52 | 9 | 0 | 270 | 450
CC(C)OC(=O)N1CCC(CN(C2Cc3cc(-c4ccccc4)ccc3N(Cc3cn(C)cn3)C2)S(=O)(=O)c2cn(C)cn2)CC1 (stereo not given) | 32 | 0 | 0 | 450 | 350
Cc1c(S(=O)(=O)N(CC2CCN(C(=O)OC(C)(C)C)CC2)C2Cc3cc(C#N)ccc3N(Cc3cncn3C)C2)ncn1C (stereo not given) | 98 | 87 | 18 | 140 | 75
Cn1cnc(S(=O)(=O)N(Cc2ccc3cccnc3c2)C2Cc3cc(C#N)ccc3N(Cc3cncn3C)C2)c1 (stereo not given) | 99 | 91 | 37 | 210 | 600
C=C(C)C(=O)N1CCC(CN(C2Cc3cc(C#N)ccc3N(Cc3cncn3C)C2)S(=O)(=O)c2ccccn2)CC1 (stereo not given) | 100 | 31 | 92 | 50 | 60
Cn1cnc(S(=O)(=O)N(Cc2ccccn2)C2Cc3cc(C#N)ccc3N(Cc3cncn3C)C2)c1 (stereo not given) | 98 | 96 | 25 | 10 | 36
COC(=O)N1CCC(CN(C2Cc3cc(C#N)ccc3N(Cc3cncn3C)C2)S(=O)(=O)c2ncn(C)c2C)CC1 (stereo not given) | 100 | 97 | 49 | 35 | < 20
